In ChEMBL document CHEMBL5154665, “Design, synthesis, biochemical evaluation, radiolabeling and in vivo imaging with high affinity class-IIa histone deacetylase inhibitor for molecular imaging and targeted therapy” (Eur J Med Chem, 2022):

What was measured:
Histone deacetylase 1 = Histone deacetylase 1 (Homo sapiens, UniProt Q13547); experiment: Inhibition of recombinant human HDAC1 using fluorogenic substrate by fluorescence microplate reader assay
Outline: (§1)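 Recombinant human HDAC isoforms were tested at 9 inhibitor dilutions in commercial fluorogenic enzyme kits, per the manufacturer's protocol. For class IIa enzymes, deacetylation of a TFA-lysine substrate lets trypsin release a fluorophore, read on a microplate reader. IC50 came from a nonlinear fit of % HDAC activity inhibition against compound concentration.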

[1] = molecular target: T1, Class 1 histone deacetylase (Homo sapiens, UniProt Q13547+O15379+Q92769+Q9BY41); experiment: Inhibition of HDAC class 1 in human HT-29 cells using Boc-Lys-Ac as substrate incubated for 3 hrs by microplate reader assay; assay type: cell-based
Histone deacetylase 8 = molecular target: T2, Histone deacetylase 8 (Homo sapiens, UniProt Q9BY41); experiment: Inhibition of recombinant human HDAC8 using fluorogenic substrate by fluorescence microplate reader assay; outline: as §1
T2 sequence (Q9BY41 whole entry): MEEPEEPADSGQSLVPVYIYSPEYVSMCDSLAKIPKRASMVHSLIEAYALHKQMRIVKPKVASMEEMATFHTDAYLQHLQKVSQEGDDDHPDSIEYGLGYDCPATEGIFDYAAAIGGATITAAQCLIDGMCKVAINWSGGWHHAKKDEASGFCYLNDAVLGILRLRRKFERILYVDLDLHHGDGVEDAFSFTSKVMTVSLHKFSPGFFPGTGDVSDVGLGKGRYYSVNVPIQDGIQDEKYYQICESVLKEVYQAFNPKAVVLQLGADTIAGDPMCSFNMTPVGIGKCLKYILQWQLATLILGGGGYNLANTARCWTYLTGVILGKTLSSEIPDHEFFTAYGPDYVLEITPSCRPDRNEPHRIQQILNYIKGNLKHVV

Histone deacetylase 9 = Histone deacetylase 9 (Homo sapiens, UniProt Q9UKV0); experiment: Inhibition of recombinant human HDAC9 using fluorogenic substrate by fluorescence microplate reader assay; outline: as §1
Chain of Histone deacetylase 9 (Q9UKV0 whole entry): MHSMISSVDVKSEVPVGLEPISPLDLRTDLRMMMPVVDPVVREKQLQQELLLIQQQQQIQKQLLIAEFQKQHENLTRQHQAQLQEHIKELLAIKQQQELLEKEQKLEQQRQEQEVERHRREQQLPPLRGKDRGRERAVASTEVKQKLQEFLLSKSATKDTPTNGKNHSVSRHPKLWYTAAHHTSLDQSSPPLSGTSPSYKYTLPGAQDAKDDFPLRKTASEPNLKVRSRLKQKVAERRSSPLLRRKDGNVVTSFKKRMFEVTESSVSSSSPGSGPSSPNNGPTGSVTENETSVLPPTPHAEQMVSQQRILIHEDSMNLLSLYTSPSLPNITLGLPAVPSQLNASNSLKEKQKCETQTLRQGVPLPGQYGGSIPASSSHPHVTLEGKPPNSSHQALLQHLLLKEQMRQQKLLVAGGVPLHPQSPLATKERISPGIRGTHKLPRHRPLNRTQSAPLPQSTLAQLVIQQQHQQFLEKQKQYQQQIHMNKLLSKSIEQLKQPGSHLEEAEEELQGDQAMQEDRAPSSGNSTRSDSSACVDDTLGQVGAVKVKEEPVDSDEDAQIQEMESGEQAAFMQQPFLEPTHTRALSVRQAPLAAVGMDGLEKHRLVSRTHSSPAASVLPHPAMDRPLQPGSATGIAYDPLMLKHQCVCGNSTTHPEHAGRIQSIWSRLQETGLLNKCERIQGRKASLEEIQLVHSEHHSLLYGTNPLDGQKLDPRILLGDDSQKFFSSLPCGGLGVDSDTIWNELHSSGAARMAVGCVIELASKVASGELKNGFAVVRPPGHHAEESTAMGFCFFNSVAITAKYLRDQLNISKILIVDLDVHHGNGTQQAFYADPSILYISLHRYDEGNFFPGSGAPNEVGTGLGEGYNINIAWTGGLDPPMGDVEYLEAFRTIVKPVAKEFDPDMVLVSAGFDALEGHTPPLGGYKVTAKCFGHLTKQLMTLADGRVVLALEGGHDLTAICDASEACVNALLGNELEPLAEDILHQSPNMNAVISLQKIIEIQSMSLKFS

Histone deacetylase 4 = Histone deacetylase 4 (Homo sapiens, UniProt P56524); experiment: Inhibition of recombinant human HDAC4 using fluorogenic substrate by fluorescence microplate reader assay; outline: as §1
Chain of Histone deacetylase 4 (P56524 whole entry): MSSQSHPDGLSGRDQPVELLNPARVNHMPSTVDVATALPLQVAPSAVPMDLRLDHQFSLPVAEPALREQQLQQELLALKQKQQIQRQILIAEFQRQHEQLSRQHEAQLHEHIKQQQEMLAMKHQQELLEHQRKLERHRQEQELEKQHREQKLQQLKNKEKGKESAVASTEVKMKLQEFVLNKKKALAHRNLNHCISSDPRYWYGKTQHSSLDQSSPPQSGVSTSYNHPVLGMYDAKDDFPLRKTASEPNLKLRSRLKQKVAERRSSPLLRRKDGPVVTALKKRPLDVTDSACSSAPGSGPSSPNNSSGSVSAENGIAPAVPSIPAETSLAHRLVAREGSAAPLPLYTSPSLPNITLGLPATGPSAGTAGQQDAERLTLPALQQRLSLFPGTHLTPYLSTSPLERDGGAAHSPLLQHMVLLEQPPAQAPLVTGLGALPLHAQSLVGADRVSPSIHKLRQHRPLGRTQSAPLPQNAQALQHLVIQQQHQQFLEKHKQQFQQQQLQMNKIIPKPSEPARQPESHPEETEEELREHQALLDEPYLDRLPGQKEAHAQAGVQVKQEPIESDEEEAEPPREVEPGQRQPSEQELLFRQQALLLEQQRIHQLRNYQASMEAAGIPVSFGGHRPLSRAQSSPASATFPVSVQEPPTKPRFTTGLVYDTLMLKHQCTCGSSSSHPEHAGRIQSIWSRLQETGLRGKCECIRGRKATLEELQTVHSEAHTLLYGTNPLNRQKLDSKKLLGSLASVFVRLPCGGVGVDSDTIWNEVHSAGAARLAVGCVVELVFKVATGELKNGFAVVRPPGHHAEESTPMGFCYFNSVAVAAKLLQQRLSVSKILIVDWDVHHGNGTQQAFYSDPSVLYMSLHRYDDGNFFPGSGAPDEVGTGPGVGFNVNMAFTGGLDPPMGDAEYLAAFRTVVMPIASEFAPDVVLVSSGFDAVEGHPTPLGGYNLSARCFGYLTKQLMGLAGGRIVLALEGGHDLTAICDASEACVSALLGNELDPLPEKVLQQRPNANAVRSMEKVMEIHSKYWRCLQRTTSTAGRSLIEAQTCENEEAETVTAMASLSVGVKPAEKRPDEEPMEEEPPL

[2] = Inhibition of HDAC class 2a in human L3.6pl cells using TFA-lysine as fluorogenic substrate by fluorescence microplate reader assay; assay type: cell-based
[3] = molecular target: T1, Class 1 histone deacetylase; experiment: Inhibition of HDAC class 1 in human L3.6pl cells using TFA-lysine as fluorogenic substrate by fluorescence microplate reader assay; assay type: cell-based
[4] = Inhibition of HDAC class 2b in human L3.6pl cells using TFA-lysine as fluorogenic substrate by fluorescence microplate reader assay; assay type: cell-based
[5] = Inhibition of HDAC class 2b in human THP-1 cells using TFA-lysine as fluorogenic substrate by fluorescence microplate reader assay; assay type: cell-based
[6] = molecular target: T1, Class 1 histone deacetylase; experiment: Inhibition of HDAC class 1 in human HT-29 cells using […] as fluorogenic substrate by fluorescence microplate reader assay; assay type: cell-based
Outline: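 HT-29 cells were plated at 200,000 cells/well in RPMI without phenol red with 0.1% FBS, with 100 µM Boc-Lys-TFA for class IIa or 200 µM Boc-Lys-Ac for class I/IIb. Compounds ran as an 11-point curve (5% final DMSO), with 5 µM trichostatin A as the positive control. Incubation was 3 h at 37 °C, then trypsin developer with Tween 80 for 1 h to lyse cells and release fluorophore.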

[7] = Inhibition of HDAC class 2b in human HT-29 cells using Boc-Lys-Ac as substrate incubated for 3 hrs by microplate reader assay; assay type: cell-based; conditions: HT-29, 3 h
Histone deacetylase 2 = Histone deacetylase 2 (Homo sapiens, UniProt Q92769); experiment: Inhibition of recombinant human HDAC2 using fluorogenic substrate by fluorescence microplate reader assay; outline: as §1
Chain of Histone deacetylase 2 (Q92769 whole entry): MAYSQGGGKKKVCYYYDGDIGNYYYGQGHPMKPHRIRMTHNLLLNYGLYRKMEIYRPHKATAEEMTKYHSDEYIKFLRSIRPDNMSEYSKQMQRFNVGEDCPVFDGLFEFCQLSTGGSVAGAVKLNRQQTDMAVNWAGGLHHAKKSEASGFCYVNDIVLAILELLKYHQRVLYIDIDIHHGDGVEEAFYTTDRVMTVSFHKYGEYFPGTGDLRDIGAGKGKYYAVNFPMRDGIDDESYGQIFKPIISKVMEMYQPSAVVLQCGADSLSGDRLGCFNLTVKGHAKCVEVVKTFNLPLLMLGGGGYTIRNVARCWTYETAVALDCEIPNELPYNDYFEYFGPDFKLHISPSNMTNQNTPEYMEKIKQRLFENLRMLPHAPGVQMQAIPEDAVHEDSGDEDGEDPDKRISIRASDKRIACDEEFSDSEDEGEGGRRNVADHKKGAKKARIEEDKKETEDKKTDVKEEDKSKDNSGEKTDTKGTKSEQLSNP

Histone deacetylase 11 = molecular target: T3, Histone deacetylase 11 (Homo sapiens, UniProt Q96DB2); experiment: Inhibition of recombinant human HDAC11 using fluorogenic substrate by fluorescence microplate reader assay; outline: as §1
T3 sequence (Q96DB2 whole entry): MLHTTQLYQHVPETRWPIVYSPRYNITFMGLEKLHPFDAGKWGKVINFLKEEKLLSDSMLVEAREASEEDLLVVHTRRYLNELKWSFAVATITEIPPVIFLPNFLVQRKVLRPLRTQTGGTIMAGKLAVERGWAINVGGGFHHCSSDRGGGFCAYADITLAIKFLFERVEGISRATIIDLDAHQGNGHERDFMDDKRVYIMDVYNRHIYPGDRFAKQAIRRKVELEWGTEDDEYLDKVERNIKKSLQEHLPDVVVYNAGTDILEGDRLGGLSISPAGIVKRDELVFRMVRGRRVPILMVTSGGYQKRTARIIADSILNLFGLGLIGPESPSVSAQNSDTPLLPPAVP

[8] = molecular target: T1, Class 1 histone deacetylase; experiment: Inhibition of HDAC class 1 in human PANC-1 cells using TFA-lysine as fluorogenic substrate by fluorescence microplate reader assay; assay type: cell-based

Chain of Histone deacetylase 1 (Q13547 whole entry, canonical isoform): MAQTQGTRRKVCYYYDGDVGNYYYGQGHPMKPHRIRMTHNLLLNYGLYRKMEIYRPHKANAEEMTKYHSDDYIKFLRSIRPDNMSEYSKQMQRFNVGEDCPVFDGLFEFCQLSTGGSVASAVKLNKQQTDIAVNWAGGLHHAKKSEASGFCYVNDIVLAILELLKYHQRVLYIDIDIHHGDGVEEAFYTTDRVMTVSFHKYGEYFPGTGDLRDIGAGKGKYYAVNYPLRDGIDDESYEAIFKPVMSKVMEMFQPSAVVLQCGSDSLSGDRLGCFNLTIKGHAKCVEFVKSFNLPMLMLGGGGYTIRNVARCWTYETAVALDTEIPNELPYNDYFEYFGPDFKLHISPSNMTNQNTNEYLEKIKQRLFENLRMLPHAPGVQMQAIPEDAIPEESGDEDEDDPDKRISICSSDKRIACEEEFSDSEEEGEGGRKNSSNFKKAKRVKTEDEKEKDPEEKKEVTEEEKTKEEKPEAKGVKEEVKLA

- IC50 (Histone deacetylase 1): > 5 µM
- IC50 [1]: > 50 µM
- IC50 (Histone deacetylase 8): > 5 µM
- IC50 (Histone deacetylase 9): 0.0024 µM
- IC50 (Histone deacetylase 4): 0.128 µM
- IC50 [2]: 0.893 µM
- IC50 [3]: > 5 µM
- IC50 [4]: > 5 µM
- IC50 [5]: > 5 µM
- IC50 [6]: > 5 µM
- IC50 [7]: > 50 µM
- IC50 (Histone deacetylase 2): > 5 µM
- IC50 (Histone deacetylase 11): > 5 µM
- IC50 [8]: > 5 µM
SMILES: CC(C)(CNC(=O)c1cccc(-c2noc(C(F)(F)F)n2)c1)c1coc(-c2ccccc2)n1
